Reference: ChEMBL document CHEMBL1145969, “New semisynthetic quassinoids with in vivo antimalarial activity” (J Med Chem, 2003)

Assays:
[1] = tested on: Plasmodium falciparum; test: In vitro antimalarial activity against Plasmodium falciparum; type: functional, organism-based
Summary of the method: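 Chloroquine-sensitive P. falciparum, FCR-3 strain, grown in vitro; potency is reported as EC50.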

[2] = tested on: FM3A; test: Cytotoxicity of compound was tested against mouse mammary tumor FM3A cells; type: functional, cell-based
[3] = Selectivity index defined as mean of EC50 value for FM3A cells/mean of EC50 value for Plasmodium falciparum was determined; type: functional
Summary of the method: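 Index is the mean EC50 in FM3A mouse mammary tumor cells (the host-cell model) divided by the mean EC50 against chloroquine-sensitive P. falciparum FCR-3.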

[4] = tested on: Mus musculus; test: Antimalarial potency was evaluated by the increase of life span of mice (Mus musculus) at 3 mg/kg; type: functional
Summary of the method: (§1)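 Mice infected with P. berghei were treated daily in a 4-day suppressive test, with the dose as given in each line. Increase of life span = (T/C − 1) × 100%, where T and C are the mean survival days of the treated and control groups.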

[5] = tested on: Mus musculus; test: In Vivo antimalarial activity of compound was tested in Plasmodium berghei infected mice (Mus musculus); type: functional
Summary of the method: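 Four-day suppressive test in P. berghei-infected mice, dosed daily at up to 3.0 mg/kg per day. Parasitemia is the number of infected erythrocytes over total erythrocytes. Survival is scored as increase of life span: ILS = (T/C − 1) × 100%, using mean survival days of the treated (T) and control (C) groups.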

[6] = tested on: Mus musculus; test: Antimalarial potency was evaluated by the increase of life span of mice (Mus musculus) at 1 mg/kg; type: functional; summary of the method: as §1

| Compound | EC50 [1] | EC50 [2] | Selectivity index [3] | ILS at 3 mg/kg [4] | ED50 [5] | ED90 [5] | ILS at 1 mg/kg [6] |
| --- | --- | --- | --- | --- | --- | --- | --- |
| CCCCOC(=O)OC1=C(C)[C@@H]2C[C@H]3OC(=O)[C@H](OC(=O)OCCCC)[C@H]4[C@]5(C(=O)OC)OC[C@]34[C@H]([C@@H](O)[C@@H]5O)[C@@]2(C)CC1=O | 14 nM | 0.7 µM | 50 | – | – | – | – |
| COC(=O)[C@@]12OC[C@]34[C@H]([C@@H](O)[C@@H]1O)[C@@]1(C)CC(=O)C(OC(=O)OC(C)C)=C(C)[C@@H]1C[C@H]3OC(=O)[C@H](OC(=O)OC(C)C)[C@@H]24 | 80 nM | 11 µM | 138 | 86% | 1.4 mg/kg | > 3 mg/kg | – |
| COC(=O)[C@@]12OC[C@]34[C@H]([C@@H](O)[C@@H]1O)[C@@]1(C)CC(=O)C(OC(C)=O)=C(C)[C@@H]1C[C@H]3OC(=O)[C@H](O)[C@@H]24 | 880 nM | > 32 µM | >36 | – | – | – | – |
| COC(=O)[C@@]12OC[C@]34[C@H]([C@@H](O)[C@@H]1O)[C@@]1(C)CC(=O)C(O)=C(C)[C@@H]1C[C@H]3OC(=O)[C@H](O)[C@@H]24 [BRUCEOLIDE] | – | – | – | – | 1.1 mg/kg | – | – |
| CCN(CC)CCCC(C)Nc1ccnc2cc(Cl)ccc12 (stereo not drawn) [CHLOROQUINE] | – | 32 µM | 1780 | 15% | 2 mg/kg | 3.3 mg/kg | – |
| COC(=O)[C@@]12OC[C@]34[C@H]([C@@H](O)[C@@H]1O)[C@@]1(C)CC(=O)C(O)=C(C)[C@@H]1C[C@H]3OC(=O)[C@H](OC(C)=O)[C@@H]24 [BRUCEINE B] | – | 8 µM | 333 | – | – | – | – |
| COC(=O)OC1=C(C)[C@@H]2C[C@H]3OC(=O)[C@H](OC(=O)OC)[C@H]4[C@]5(C(=O)OC)OC[C@]34[C@H]([C@@H](O)[C@@H]5O)[C@@]2(C)CC1=O | 90 nM | > 63 µM | >700 | 196% | 1.3 mg/kg | 3 mg/kg | – |
| COC(=O)[C@@]12OC[C@]34[C@H]([C@@H](O)[C@@H]1O)[C@@]1(C)CC(=O)C(OC(C)=O)=C(C)[C@@H]1C[C@H]3OC(=O)[C@H](OC(C)=O)[C@@H]24 | – | 16 µM | 410 | – | 0.46 mg/kg | 0.98 mg/kg | 49% |
| COC(=O)O[C@H]1C(=O)O[C@@H]2C[C@H]3C(C)=C(O)C(=O)C[C@]3(C)[C@H]3[C@@H](O)[C@H](O)[C@@]4(C(=O)OC)OC[C@]32[C@@H]14 | 53 nM | 8.7 µM | 164 | – | – | – | – |
| CCCOC(=O)OC1=C(C)[C@@H]2C[C@H]3OC(=O)[C@H](OC(=O)OCCC)[C@H]4[C@]5(C(=O)OC)OC[C@]34[C@H]([C@@H](O)[C@@H]5O)[C@@]2(C)CC1=O | 100 nM | 6.6 µM | 66 | – | – | – | – |
| CCOC(=O)OC1=C(C)[C@@H]2C[C@H]3OC(=O)[C@H](OC(=O)OCC)[C@H]4[C@]5(C(=O)OC)OC[C@]34[C@H]([C@@H](O)[C@@H]5O)[C@@]2(C)CC1=O | 64 nM | 36 µM | 563 | 182% | 0.49 mg/kg | 1.9 mg/kg | – |
